Experimental data taken from ChEMBL document CHEMBL4011639, “Discovery of Novel Nucleotide Prodrugs with Improved Potency Against HCV Variants Carrying NS5B S282T Mutation” (J Med Chem, 2017).

Legend:
[1] = Drug metabolism in human HuH7 cells assessed as carboxylesterase-mediated (S)-2-((S)-(((2R,3R,4R,5R)-5-(4-amino-2-oxopyrimidin-1(2H)-yl)-4-fluoro-3-hydroxy-4-methyltetrahydrofuran-2-yl)methoxy)(hydroxy)phosphoryloxy)propanoic acid metabolite formation at 50 uM after 24 hrs by LC/MS/MS analysis; format: ADME, cell-based
Procedure, shortened: (§1)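 Huh-7 cells plated at 0.35 million/mL in DMEM with 10% FBS (about 1 million per well at dosing) and grown 18 h. At each time point cells were washed with cold saline and lysed in methanol with internal standard. Semiquantified by LC/MS/MS MRM as Δ mean peak-area ratio relative to t0.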

[2] = Half life in human liver S9 fraction at 10 uM by LC/MS/MS analysis; format: ADME
Procedure, shortened: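 Compound at 10 μM working solution (1% DMSO, 5% MeOH in 100 mM Tris) incubated at 37 °C with human liver S9 at 1 mg protein/mL final. Reactions stopped with cold acetonitrile containing tolbutamide internal standard at 0, 5, 10, 20, 30 and 60 min. Parent measured by LC/MS/MS (MRM) as analyte/IS peak area ratio, given as percent remaining versus 0 min; half-life fitted.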

[3] = Drug metabolism in human HuH7 cells assessed as carboxylesterase-mediated (S)-2-((S)-(((2R,3R,4R,5R)-5-(4-amino-2-oxopyrimidin-1(2H)-yl)-4-fluoro-3-hydroxy-4-methyltetrahydrofuran-2-yl)methoxy)(hydroxy)phosphoryloxy)propanoic acid metabolite formation at 50 uM after 48 hrs by LC/MS/MS analysis; format: ADME, cell-based; procedure, shortened: as §1
Mus musculus [4] = experiment: Acute toxicity in ICR mouse assessed as mortality at 150 to 1800 mg/kg, administered via oral gavage measured once a day over 14 days; format: organism-based; conditions: in vivo, 336 h
Procedure, shortened: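 ICR mice, 22−25 g, 5 per sex per group. Single oral gavage at 150, 500, 1200 or 1800 mg/kg in vehicle of 30% PEG400/30% Tween 20/20% corn oil/20% water, with a vehicle control. Mortality, morbidity, clinical signs and body weight change recorded once daily for 14 days.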

Mus musculus [5] = experiment: Subacute toxicity in ICR mouse assessed as weight change in liver at 100 to 1000 mg/kg, administered once a day via oral gavage for 14 days; format: organism-based; conditions: in vivo, 336 h
Procedure, shortened: (§2)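 ICR mice, 22−25 g, 5 per sex per group, gavaged daily for 14 days at 100, 500 or 1000 mg/kg in 30% PEG400/30% Tween 20/20% corn oil/20% water, with a vehicle control group. Observed daily for body weight change, skin and fur, inflammation and necrosis. Animals anesthetized on day 15; organ weights (liver, kidney) taken. Serum SGOT/SGPT compared with controls.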

Liver carboxylesterase 1 = molecular target: T1, Liver carboxylesterase 1 (Homo sapiens, UniProt P23141); experiment: Drug metabolism in human HuH7 cells assessed as carboxylesterase 1-mediated (S)-2-((R)-(((2R,3R,4R,5R)-5-(4-butyramido-2-oxopyrimidin-1(2H)-yl)-4-fluoro-3-hydroxy-4-methyltetrahydrofuran-2-yl)methoxy)(hydroxy)phosphorylamino)propanoic acid metabolite formation at 50 uM after 24 hrs by LC/MS/MS analysis; format: ADME, cell-based; procedure, shortened: as §1
T1 sequence (P23141 whole entry): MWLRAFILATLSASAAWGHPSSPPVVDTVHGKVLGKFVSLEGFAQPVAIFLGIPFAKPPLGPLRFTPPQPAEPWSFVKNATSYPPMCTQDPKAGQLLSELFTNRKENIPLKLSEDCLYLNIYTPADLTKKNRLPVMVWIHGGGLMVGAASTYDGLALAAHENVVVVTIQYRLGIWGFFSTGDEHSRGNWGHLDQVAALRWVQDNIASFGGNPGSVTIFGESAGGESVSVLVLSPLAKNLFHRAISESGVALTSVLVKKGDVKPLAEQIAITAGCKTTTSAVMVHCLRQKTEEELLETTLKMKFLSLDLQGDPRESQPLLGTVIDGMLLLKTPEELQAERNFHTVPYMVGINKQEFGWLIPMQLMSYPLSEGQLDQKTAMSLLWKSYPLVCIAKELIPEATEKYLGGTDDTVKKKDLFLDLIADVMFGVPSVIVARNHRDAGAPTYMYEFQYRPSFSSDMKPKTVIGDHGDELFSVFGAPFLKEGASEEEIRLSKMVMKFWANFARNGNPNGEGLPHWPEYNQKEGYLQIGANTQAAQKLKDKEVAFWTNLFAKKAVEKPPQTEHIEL

Mus musculus [6] = experiment: Subacute toxicity in ICR mouse assessed as macroscopic pathologic findings at 100 to 1000 mg/kg, administered once a day via oral gavage for 14 days; format: organism-based; conditions: in vivo, 336 h; procedure, shortened: as §2
[7] = Acute toxicity in ICR mouse administered as a single dose via oral gavage and observed over 14 days; conditions: in vivo
[8] = Drug metabolism in human HuH7 cells assessed as ((2R,3R,4R,5R)-4-fluoro-3-hydroxy-5-(4-hydroxy-2-oxo-3,4-dihydropyrimidin-1(2H)-yl)-4-methyltetrahydrofuran-2-yl)methyl tetrahydrogen triphosphate metabolite formation at 50 uM after 48 hrs by LC/MS/MS analysis; format: ADME, cell-based; conditions: huh-7, 48 h; procedure, shortened: as §1
[9] = Cmax in Beagle dog at 150 mg/kg, administered via oral gavage measured up to 24 hrs post dose by LC/MS/MS analysis; format: ADME, organism-based, Canis lupus familiaris; set-up: dose 150 mg/kg, route oral; conditions: in vivo
Procedure, shortened: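 Beagle dogs, 3 per sex, given a single oral gavage dose of 150 mg/kg in 20% w/v hydroxypropyl-β-cyclodextrin in water, 2.5 mL/kg. K2EDTA blood taken by venipuncture at 0.5, 0.75, 1, 2, 4, 6, 8, 12 and 24 h. Plasma extracted with ice-cold acetonitrile, then LC/MS/MS in positive MRM mode with zolpidem as internal standard. Noncompartmental analysis; mean ± SD.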

[10] = Drug metabolism in human HuH7 cells assessed as nucleoside diphosphate kinase-mediated ((2R,3R,4R,5R)-5-(4-amino-2-oxopyrimidin-1(2H)-yl)-4-fluoro-3-hydroxy-4-methyltetrahydrofuran-2-yl)methyl tetrahydrogen triphosphate metabolite formation at 50 uM after 48 hrs by LC/MS/MS analysis; format: ADME, cell-based; procedure, shortened: as §1
[11] = Drug metabolism in human HuH7 cells assessed as carboxylesterase-mediated (S)-isopropyl 2-((S)-(((2R,3R,4R,5R)-5-(4-amino-2-oxopyrimidin-1(2H)-yl)-4-fluoro-3-hydroxy-4-methyltetrahydrofuran-2-yl)methoxy)(phenoxy)phosphoryloxy)propanoate metabolite formation at 50 uM after 48 hrs by LC/MS/MS analysis; format: ADME; conditions: cell-based; procedure, shortened: as §1
Mus musculus [12] = experiment: Subacute toxicity in ICR mouse assessed as alteration in basic levels of SGPT at 100 to 1000 mg/kg, administered once a day via oral gavage for 14 days; format: organism-based; conditions: in vivo, 336 h; procedure, shortened: as §2
Mus musculus [13] = experiment: Subacute toxicity in ICR mouse assessed as body weight loss at 100 to 1000 mg/kg, administered once a day via oral gavage for 14 days; format: organism-based; conditions: in vivo, 336 h; procedure, shortened: as §2
Mus musculus [14] = experiment: Subacute toxicity in ICR mouse assessed as mortality at 100 to 1000 mg/kg, administered once a day via oral gavage for 14 days; format: organism-based; conditions: in vivo, 336 h; procedure, shortened: as §2
[15] = molecular target: Adenosine 5'-monophosphoramidase HINT1 (Homo sapiens, UniProt P49773); experiment: Drug metabolism in human HuH7 cells assessed as HINT1-mediated ((2R,3R,4R,5R)-5-(4-butyramido-2-oxopyrimidin-1(2H)-yl)-4-fluoro-3-hydroxy-4-methyltetrahydrofuran-2-yl)methyl dihydrogen phosphate metabolite formation at 50 uM after 48 hrs by LC/MS/MS analysis; format: ADME, cell-based; procedure, shortened: as §1
Adenosine 5'-monophosphoramidase HINT1, sequence (P49773 whole entry): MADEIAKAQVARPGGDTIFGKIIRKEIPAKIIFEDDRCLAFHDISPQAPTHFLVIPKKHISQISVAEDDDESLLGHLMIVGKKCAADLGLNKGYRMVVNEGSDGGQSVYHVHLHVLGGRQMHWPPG

## CCCC(=O)Nc1ccn([C@@H]2O[C@H](CO[P@@](=O)(N[C@@H](C)C(=O)OC(C)C)Oc3ccccc3)[C@@H](O)[C@@]2(C)F)c(=O)n1
[1]
  Drug metabolism: Metabolite_Detected
[2]
  half-life at 10 µM: 9.6 min
[3]
  Drug metabolism: Metabolite_Detected
Mus musculus [4]
  Activity: Non-Toxic
Mus musculus [5]
  Activity: Non-Toxic
Liver carboxylesterase 1
  Drug metabolism: Metabolite_Detected
Mus musculus [6]
  Activity: Non-Toxic
[7]
  NOAEL at 336 h: > 1800 mg/kg
[8]
  Drug metabolism: Metabolite_Notdetected
[9]
  Cmax: 51.3 ng/mL
[10]
  Drug metabolism: Metabolite_Detected
[11]
  Drug metabolism: Metabolite_Detected
Mus musculus [12]
  Activity: Non-Toxic
Mus musculus [13]
  Activity: Non-Toxic
Mus musculus [14]
  Activity: Non-Toxic
[15]
  Drug metabolism: Metabolite_Notdetected
